Assay results published in ChEMBL document CHEMBL2046346, “Discovery of phenylpropanoic acid derivatives containing polar functionalities as potent and orally bioavailable G protein-coupled receptor 40 agonists for the treatment of type 2 diabetes” (J Med Chem, 2012).

Columns and labels:
HepG2 [1] = assay: Induction of apoptosis in human HepG2 cells assessed as caspase 3/7 activity at 30 uM after 24 hrs by caspase Glo assay relative to staurosporine; type: cell-based; conditions: hepg2, 24 h
In short: (§1)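 HepG2 cells seeded 2 × 10^4/well, treated 1 day in DMEM with 0.5% FBS, 2 mM L-glutamine, 1 mM pyruvate. Caspase-Glo 3/7 luminescence; activity = (compound − 1% DMSO)/(30 μM staurosporine − 1% DMSO) ×100, n = 3.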

HepG2 [2] = assay: Induction of apoptosis in human HepG2 cells assessed as caspase 3/7 activity at 10 uM after 24 hrs by caspase Glo assay relative to staurosporine; type: cell-based; conditions: hepg2, 24 h; in short: as §1
[3] = Cytotoxicity against human HepG2 cells assessed as intracellular ATP level at 10 uM after 24 hrs by ATPlite assay relative to control; type: cell-based; conditions: read-out: Activity
In short: (§2)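 HepG2 cells seeded 2 × 10^4/well, treated 1 day in DMEM with 0.5% FBS, 2 mM L-glutamine, 1 mM pyruvate. ATP measured by ATPlite luminescence; % of 1% DMSO control (RLU ratio ×100), n = 3.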

[4] = biological target: T1, Free fatty acid receptor 1 (Homo sapiens, UniProt O14842); assay: Agonist activity at human GPR40 receptor expressed in CHO cells assessed as increase in intracellular calcium level for 90 secs by FLIPR assay in the presence of 0.1% BSA; type: functional, cell-based
T1 sequence (O14842 whole entry): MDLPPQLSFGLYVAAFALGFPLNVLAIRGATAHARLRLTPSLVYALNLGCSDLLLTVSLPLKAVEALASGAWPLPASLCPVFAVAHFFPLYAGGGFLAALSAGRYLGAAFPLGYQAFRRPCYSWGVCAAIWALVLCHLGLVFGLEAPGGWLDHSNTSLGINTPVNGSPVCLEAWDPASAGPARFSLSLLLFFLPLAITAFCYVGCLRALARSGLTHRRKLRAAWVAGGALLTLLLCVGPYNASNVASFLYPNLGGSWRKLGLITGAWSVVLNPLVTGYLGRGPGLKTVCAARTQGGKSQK
In short: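 CHO dhfr cells stably expressing human GPR40 plated overnight, loaded 60 min at 37 °C with Fluo 4 AM (2.5 μg/mL), 2.5 mmol/L probenecid, 0.1% fatty acid-free BSA. Ca2+ rise after compound addition read 90 s; response scaled between vehicle (0%) and 10 μM γ-linolenic acid (100%).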

[5] = biological target: T1, Free fatty acid receptor 1; assay: Displacement of 3-[4-({2',6'-dimethyl-6-[(4-[3H])phenylmethoxy]biphenyl-3-yl}methoxy)phenyl] propanoic acid from human GPR40 receptor expressed in CHO cell membrane after 90 mins by liquid scintillation counting in the presence of 0.2% BSA; type: cell membranes
In short: (§3)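 Membranes from CHO lines stably expressing human or rat GPR40, buffer 25 mmol/L Tris-HCl pH 7.5, 5 mmol/L EDTA, protease inhibitors, 0.05% CHAPS, 0.2% fatty-acid-free BSA. Tritiated ligand at 2 or 6 nmol/L with graded test compound, 90 min room temperature, GF/C filtration, scintillation counting. Nonspecific binding: 10 μmol/L unlabeled ligand. IC50 by nonlinear regression, Ki = IC50/(1+[L]/Kd).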

[6] = biological target: Free fatty acid receptor 1 (Rattus norvegicus, UniProt Q8K3T4); assay: Displacement of 3-[4-({2',6'-dimethyl-6-[(4-[3H])phenylmethoxy]biphenyl-3-yl}methoxy)phenyl] propanoic acid from rat GPR40 receptor expressed in CHO cell membrane after 90 mins by liquid scintillation counting in the presence of 0.2% BSA; type: cell membranes; in short: as §3
Sequence of Free fatty acid receptor 1 (Rattus norvegicus, UniProt Q8K3T4) (Q8K3T4 whole entry): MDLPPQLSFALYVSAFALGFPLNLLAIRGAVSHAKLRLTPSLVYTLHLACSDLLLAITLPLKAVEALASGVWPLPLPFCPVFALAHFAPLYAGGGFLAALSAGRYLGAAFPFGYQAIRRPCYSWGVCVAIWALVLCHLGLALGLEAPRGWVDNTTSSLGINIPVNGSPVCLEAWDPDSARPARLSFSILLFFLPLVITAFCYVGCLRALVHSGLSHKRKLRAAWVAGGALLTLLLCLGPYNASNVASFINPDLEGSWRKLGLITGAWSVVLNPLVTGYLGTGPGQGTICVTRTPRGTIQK

[7] = Lipophilicity, log D of the compound by RP-HPLC analysis; type: physicochemical
[8] = Cytotoxicity against human HepG2 cells assessed as intracellular ATP level at 30 uM after 24 hrs by ATPlite assay relative to control; type: cell-based; conditions: read-out: Activity; in short: as §2
[9] = Metabolic stability in human hepatic microsomes; type: ADME; conditions: liver microsomes, read-out: Stability
[10] = Metabolic stability in rat hepatic microsomes; type: ADME; conditions: liver microsomes, read-out: Stability

| EC50 [4] [nM] | Ki [5] [nM] | Ki [6] [nM] | logD [7] | microsomal CLint [9] [µL/min/mg] | microsomal CLint [10] [µL/min/mg] | SMILES | Activity (HepG2 [1]) [%] | Activity (HepG2 [2]) [%] | viability at 24 h, 10 µM [3] [%] | viability at 24 h, 30 µM [8] [%] |
| --- | --- | --- | --- | --- | --- | --- | --- | --- | --- | --- |
| 26 | 18 | 6.2 | 3.49 |  |  | CCOCCOc1cc(C)c(-c2cccc(CNc3ccc(CCC(=O)O)c(F)c3)c2)c(C)c1.Cl | 1.2 | 5.3 | 9.9 | 48.5 |
|  |  | 36 |  | 69 | 39 | Cc1cccc(C)c1-c1cccc(COc2ccc(CCC(=O)O)c(F)c2)c1 |  |  |  |  |
| 4.5 | 12 | 4.5 | 4.14 | 8 |  | CCOCCOc1cc(C)c(-c2cccc(COc3ccc(CCC(=O)O)c(F)c3)c2)c(C)c1 |  |  |  |  |
| 22 | 46 | 27 | 4.04 | 28 | 34 | Cc1cccc(C)c1-c1cccc(COc2ccc(CCC(=O)O)cc2)c1 |  |  |  |  |
| 20 | 47 | 87 | 3.38 |  |  | COc1ccc(COc2ccc(CCC(=O)O)cc2)cc1-c1c(C)cccc1C |  |  |  |  |
|  | 99 | 120 | 4.16 |  |  | COc1cc(COc2ccc(CCC(=O)O)c(F)c2)cc(-c2c(C)cccc2C)c1 |  |  |  |  |
| 99 | 20 | 4.5 | 2.39 | 2 |  | CCS(=O)(=O)CCOc1cc(C)c(-c2cccc(CNc3ccc(CCC(=O)O)c(F)c3)c2)c(C)c1 | -0.9 | -1 | 79.8 | 45.7 |
| 15 | 16 | 5.6 | 4.61 |  |  | Cc1cc(OCC2CC2)cc(C)c1-c1cccc(COc2ccc(CCC(=O)O)cc2)c1 |  |  |  |  |
| 14 | 15 | 6.7 | 5.08 |  |  | Cc1cc(OCc2ccccc2)cc(C)c1-c1cccc(COc2ccc(CCC(=O)O)cc2)c1 |  |  |  |  |
| 40 | 58 | 30 | 4.22 |  |  | Cc1cccc(C)c1-c1cccc(COc2ccc(CCC(=O)O)cc2)c1C |  |  |  |  |
| 12 | 25 | 6.2 | 3.83 |  |  | COc1cc(C)c(-c2cccc(COc3ccc(CCC(=O)O)cc3)c2)c(C)c1 |  |  |  |  |
| 31 | 12 | 6.7 | 4.23 |  |  | Cc1cccc(Oc2cc(C)c(-c3cccc(COc4ccc(CCC(=O)O)c(F)c4)c3)c(C)c2)n1.Cl | 41.1 | -0.4 | 56.7 | 47.5 |
|  | 520 | 10000 | 4.04 |  |  | COc1ccc(-c2c(C)cccc2C)cc1COc1ccc(CCC(=O)O)cc1 |  |  |  |  |
| 15 | 19 | 8.2 | 2.78 |  |  | Cc1cc(OCC2(O)CCS(=O)(=O)CC2)cc(C)c1-c1cccc(COc2ccc(CCC(=O)O)c(F)c2)c1 | 2.8 | -0.2 | 88.6 | 61.5 |
| 23 | 18 | 5.1 | 2.44 |  |  | Cc1cc(OC2CCS(=O)(=O)CC2)cc(C)c1-c1cccc(CNc2ccc(CCC(=O)O)c(F)c2)c1 | -0.7 | -0.5 | 78.8 | 60.7 |
| 13 | 23 | 10 | 3.89 |  |  | CCOCCOc1cc(C)c(-c2cccc(COc3ccc(CCC(=O)O)cc3)c2)c(C)c1 |  |  |  |  |
| 23 | 20 | 6.7 | 4.1 |  |  | Cc1cc(OC2CCOCC2)cc(C)c1-c1cccc(COc2ccc(CCC(=O)O)c(F)c2)c1 | 42.8 | 0.9 | 60.3 | 38.1 |
